Lmaj promast = reduces viability of Leishmania major promastigotes; 200,000 compounds, 9% hits; inhibition, % at 10 µM; AID 1063; resazurin fluorescence viability; in the data active means inhibition above about 50%;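 further: promastigotes grown with compound for 44 hours at 28 °C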
WT yeast gro inh = growth inhibition of WT yeast, mitochondrial fusion screen; 190,000 compounds, 2.1% hits; inhibition, % at 10 µM; mitochondrial fusion phenotypic screen, WT strain; AID 1362; in the data active means inhibition above about 58%; tested in S. cerevisiae
Diaph act CS = counter-screen for diaphorase-based assays: diaphorase activators and chemical reducers. Diaphorase/resazurin coupled assay, resorufin fluorescence, 16 min; hits give high values; 1 = vehicle wells, 0 = NADH-free wells. activation factor at 20 µM. 190,000 compounds, 0.005% hits. AID 1229;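 active means diaphorase activity raised at least twofold by the compound at 20 µM; inactive means activation factor below 2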
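Assay system: Purified diaphorase enzyme from Clostridium kluyveri | Amount: Enzyme 0.07 U/mL final | Dosing: Compound 20 µM once, DMSO 1% | Timing: 16 min reaction at room temperature | Detection: Fluorescence, excitation 544 nm and emission 590 nm | Evaluation: Higher resorufin formation from activation or reduction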
Diaph inh CS = diaphorase inhibition or chemical oxidation counter-screen | diaphorase resazurin-to-resorufin fluorescence, NADH, 16 min; bacterial (C. kluyveri) enzyme, not human | inhibition, % at 20 µM | 190,000 compounds, 0.69% hits;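 active means primary screen inhibition at 20 µM above a set limit, cut at about 50% in these data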;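 further: plate controls were DMSO with full reaction for no effect and wells lacking NADH for full effect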
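Detection: fluorescence of resorufin formed from resazurin, Ex 544/Em 590 nm; test system: Clostridium kluyveri diaphorase enzyme; amount: 0.14 U/mL diaphorase, enzyme working solution; times: 16-min room-temperature incubation before reading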
ROMK mod = modulators of human ROMK potassium channel; P48048; Tet-inducible ROMK, thallium flux fluorescence; actives lie on both sides; B-score at 10 µM; 130,000 compounds, 2% hits;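 active means signal ratio slope over the read window, or its plate-corrected B-score, at least 3 SD from the plate mean, either direction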;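 further: B-score of the F/F0 ratio slope over 7 to 12 s after thallium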
Target sequence (P48048 whole entry, looked up): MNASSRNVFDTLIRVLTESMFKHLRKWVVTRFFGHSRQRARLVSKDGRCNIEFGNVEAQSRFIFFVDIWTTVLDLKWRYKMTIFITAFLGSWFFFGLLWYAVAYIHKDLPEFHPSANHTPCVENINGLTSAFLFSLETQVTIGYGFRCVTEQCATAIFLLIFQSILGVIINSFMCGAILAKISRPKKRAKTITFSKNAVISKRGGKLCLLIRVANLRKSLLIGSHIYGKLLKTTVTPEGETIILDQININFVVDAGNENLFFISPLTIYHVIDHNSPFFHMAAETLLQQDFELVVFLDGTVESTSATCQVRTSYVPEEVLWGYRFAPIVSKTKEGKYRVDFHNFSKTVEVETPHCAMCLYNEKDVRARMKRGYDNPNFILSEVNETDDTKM
Cl transport mod = modulates chloride dependent transport by human KCC2 | KCC2 cells, thallium flux FluoZin-2 fluorescence | B-score of Tl+ flux slope (higher = more flux/activation; lower = inhibition) at 10 µM | AID 1456 | 190,000 compounds, 2.2% hits;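 active means thallium flux slope and its plate-corrected score both differing from the plate sample mean at a set confidence after two filtering rounds, in either direction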;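 further: slope of fluorescence scaled to starting intensity during 10 to 20 s after thallium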
* = called active by the depositor. The list is not random: actives were taken first. Their share in the collection is about 12%.

How did Cc1nn(CC(=O)NCc2cccnc2)c(=O)c2ccccc12 do in these assays?
Lmaj promast: 51.4*; WT yeast gro inh: 11.5; Diaph act CS: 1; Diaph inh CS: 1.3; ROMK mod: 0.981

What do the screens show for `O=C(NC1CCCCCC1)C(Cc1ccccc1)n1cccc1` (configuration not stated)?
ROMK mod: 0.284; Cl transport mod: -0.719

Results for CC1=NN(C(N)=S)C(=O)C1N=Nc1c(C)cc(C)cc1C (configuration not stated) ?
Lmaj promast: 11.7; WT yeast gro inh: 60.6*; Diaph act CS: 1; Diaph inh CS: 4.5; Cl transport mod: 1.94

How did CCOc1cc(C=O)cc(Br)c1OCC(N)=O do in these assays?
Lmaj promast: 4.7; WT yeast gro inh: -8.8; Diaph act CS: 1.1; Diaph inh CS: -5.4; ROMK mod: 2.67; Cl transport mod: -1.15

What do the screens show for `CN1CCN(Cc2nc3ccccc3c(=O)n2Cc2nc(-c3ccc([N+](=O)[O-])cc3)cs2)CC1`?
Lmaj promast: 100.5*; WT yeast gro inh: -5.4; Diaph act CS: 0.8; Diaph inh CS: 16.5; Cl transport mod: -0.179

What do the screens show for `Cc1cc(C)n(C(=O)c2ccc([N+](=O)[O-])c(Cl)c2)n1`?
Lmaj promast: 92.1*; WT yeast gro inh: -12.1; Diaph act CS: 0.9; Diaph inh CS: 13.0; Cl transport mod: -0.444

How did O=C(Nn1cnc2ccccc2c1=O)c1ccccc1[N+](=O)[O-] do in these assays?
Lmaj promast: -1.8; WT yeast gro inh: -9.4; Diaph act CS: 1; Diaph inh CS: -4.5; ROMK mod: -0.629; Cl transport mod: -0.511

What do the screens show for `COc1cc(/C=C(\NC(C)=O)C(=O)NC(C)(C)C)ccc1OC(C)=O`?
Lmaj promast: -5.4; WT yeast gro inh: -14.1; Diaph act CS: 0.9; Diaph inh CS: 12.2; ROMK mod: 0.0339; Cl transport mod: 1.26

How did O=c1[nH]c(Nc2nc3ccccc3o2)nc2c1CCCC2 do in these assays?
Lmaj promast: 95.3*; WT yeast gro inh: 29.3; Diaph act CS: 0.9; Diaph inh CS: 9.1; Cl transport mod: 1.23

How did CCCC(=O)NC(c1ccco1)c1cc([N+](=O)[O-])c2cccnc2c1O (configuration not stated) do in these assays?
Lmaj promast: 3.7; WT yeast gro inh: -27.2; Diaph act CS: 0.6; Diaph inh CS: 37.6; Cl transport mod: -0.0339

Results for CCOc1ccc(Br)cc1S(=O)(=O)Nc1ccc(NC(=O)c2ccccc2F)cc1 ?
Lmaj promast: 6.7; WT yeast gro inh: -12.8; Diaph act CS: 0.8; Diaph inh CS: 22.0; ROMK mod: 0.269; Cl transport mod: -0.388

Results for COc1ccc(CC(=O)Nc2ccc3c(C)cc(=O)oc3c2)cc1OC ?
Lmaj promast: 63.9*; WT yeast gro inh: -8.0; Diaph act CS: 1; Diaph inh CS: 4.0; Cl transport mod: 0.0639

What do the screens show for `N#Cc1ccccc1Oc1ccccc1C=O`?
Lmaj promast: 57.0*; WT yeast gro inh: -5.5; Diaph act CS: 0.9; Diaph inh CS: 7.0; ROMK mod: 2.65; Cl transport mod: -1.13

How did COc1cccc(NC(=O)c2ccc(NCCCN3CC(C)CC(C)C3)c([N+](=O)[O-])c2)c1 (configuration not stated) do in these assays?
Lmaj promast: -3.7; WT yeast gro inh: 29.5; Diaph act CS: 0.9; Diaph inh CS: 12.8; ROMK mod: 0.312; Cl transport mod: 0.139

Results for CCN(CC)CCn1c(SCC(=O)NCc2ccco2)nc2c(sc3ccccc32)c1=O ?
Lmaj promast: 3.1; WT yeast gro inh: -14.9; Diaph act CS: 0.8; Diaph inh CS: 19.9; ROMK mod: 0.442

Results for O=C/C(=C\Nc1ccc(C(=O)N2CCOCC2)cc1)c1nc2ccccc2o1 ?
Lmaj promast: -11.2; WT yeast gro inh: -5.8; Diaph act CS: 1.1; Diaph inh CS: -8.5; ROMK mod: 0.102; Cl transport mod: 0.138

What do the screens show for `CCn1c(SCC(=O)NNC(=O)c2ccc(C)cc2)nnc1-c1ccco1`?
Lmaj promast: -6.1; WT yeast gro inh: -10.9; Diaph act CS: 0.9; Diaph inh CS: 8.6; ROMK mod: -0.169; Cl transport mod: -0.543

Results for CC1CCN(C(=S)c2cn(Cc3cccc(F)c3)c3ccccc23)CC1 ?
Lmaj promast: 66.9*; WT yeast gro inh: 71.3*; Diaph act CS: 0.8; Diaph inh CS: 15.0; ROMK mod: 0.668; Cl transport mod: 0.879

What do the screens show for `CC(=O)c1sc(N/N=C\c2ccc(Br)cc2)nc1C`?
Lmaj promast: 26.8; WT yeast gro inh: 59.5*; Diaph act CS: 0.9; Diaph inh CS: 7.8; ROMK mod: 0.772; Cl transport mod: -0.475
